Experimental data reported in ChEMBL document CHEMBL4049394, “Desing and synthesis of potent anti-Trypanosoma cruzi agents new thiazoles derivatives which induce apoptotic parasite death” (Eur J Med Chem, 2017).

Columns and labels:
[1] = test system: Trypanosoma cruzi; experiment: Antitrypanosomal activity against Trypanosoma cruzi Dm28c epimastigotes measured after 4 to 5 days by neubauer chamber method; type: functional
Procedure, shortened: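 Dm28c epimastigotes in LIT with 10% FBS, 1% hemin and gentamycin at 27 °C. Seeded at 10^6 cells/well and treated in triplicate for 4 days (table footnote: 5 days). Parasites counted in a Neubauer chamber against untreated wells as 100%. IC50 by nonlinear regression from at least five concentrations. Experiment repeated; only values with SD < 10% of mean kept.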

[2] = Cytotoxicity against mouse J774A.1 cells after 24 to 72 hrs by MTT assay; type: cell-based, J774.A1; conditions: read-out: MNCC
Procedure, shortened: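 J774A.1 macrophages in DMEM with 10% heat-inactivated FBS at 37 °C, 5% CO2. Seeded at 1×10^5 cells/well, 24 h preincubation, then compounds at 1–100 µg/mL for 72 h (table footnote: viability at 24 h). MTT 2 h, formazan dissolved in DMSO, absorbance read at 570 nm. Highest non-cytotoxic concentration reported.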

[3] = test system: Trypanosoma cruzi; experiment: Antitrypanosomal activity against bloodstream trypomastigote stage of Trypanosoma cruzi Y infected in monkey LLC-MK2 cells measured after 24 hrs by neubauer chamber method; type: functional; conditions: LLC-MK2, in Primates
Procedure, shortened: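 Y strain trypomastigotes taken from LLC-MK2 culture supernatant and held in RPMI-1640 with 10% FBS. Seeded at 4×10^5 cells/well and treated in triplicate for 24 h at 37 °C, 5% CO2. Motile parasites counted in a Neubauer chamber against untreated wells. IC50 by nonlinear regression from at least seven concentrations. Experiment repeated; SD < 10% of mean required.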

[4] = Selectivity index, ratio of highest non-cytotoxic concentration for mouse J774A.1 cells to CC50 for bloodstream trypomastigote stage of Trypanosoma cruzi Y infected in monkey LLC-MK2 cells; type: toxicity, cell-based; conditions: read-out: Selectivity Index
Procedure, shortened: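 Selectivity index is the highest non-cytotoxic concentration in J774A.1 macrophages divided by the 50% value against Y strain trypomastigotes measured after 24 h.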

[5] = test system: Trypanosoma cruzi; experiment: Potency index, ratio of benznidazole CC50 to compound CC50 for bloodstream trypomastigote stage of Trypanosoma cruzi Y infected in monkey LLC-MK2 cells; type: functional
[6] = biological target: Cruzipain (Trypanosoma cruzi) (UniProt P25779); experiment: Inhibition of Trypanosoma cruzi cruzain at 50 uM using Z-phe-Arg-aminomethylcoumarin as substrate pretreated for 10 mins measured for 5 mins by fluorometric method relative to control
Procedure, shortened: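 Cruzain at 0.5 nM in 0.1 M sodium acetate pH 5.5 with 0.1 mM β-mercaptoethanol and 0.01% Triton X-100. Compound screened at 50 µM after a 10-min preincubation with enzyme, then 2.5 µM Z-FR-AMC added. AMC fluorescence (ex 340/em 440 nm) followed for 5 min. Activity taken from initial rates relative to a DMSO control. Two independent experiments, each in triplicate.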

[7] = test system: Trypanosoma cruzi; experiment: Induction of apoptosis in bloodstream trypomastigote stage of Trypanosoma cruzi Y infected in monkey LLC-MK2 cells assessed as late apoptotic cells at 4.4 uM measured after 24 hrs by Annexin-V-FITC/propidium iodide staining based flow cytometric method (reference value: 0.27%); type: functional
[8] = test system: Trypanosoma cruzi; experiment: Induction of apoptosis in bloodstream trypomastigote stage of Trypanosoma cruzi Y infected in monkey LLC-MK2 cells assessed as necrotic cells at 2.2 uM measured after 24 hrs by Annexin-V-FITC/propidium iodide staining based flow cytometric method (reference value: 0.014%); type: functional
[9] = test system: Trypanosoma cruzi; experiment: Potency index, ratio of benznidazole CC50 to compound CC50 for Trypanosoma cruzi Dm28c epimastigotes; type: functional
[10] = test system: Trypanosoma cruzi; experiment: Induction of apoptosis in bloodstream trypomastigote stage of Trypanosoma cruzi Y infected in monkey LLC-MK2 cells assessed as necrotic cells at 4.4 uM measured after 24 hrs by Annexin-V-FITC/propidium iodide staining based flow cytometric method (reference value: 0.014%); type: functional
[11] = test system: Trypanosoma cruzi; experiment: Induction of apoptosis in bloodstream trypomastigote stage of Trypanosoma cruzi Y infected in monkey LLC-MK2 cells assessed as late apoptotic cells at 2.2 uM measured after 24 hrs by Annexin-V-FITC/propidium iodide staining based flow cytometric method (reference value: 0.27%); type: functional
[12] = test system: Trypanosoma cruzi; experiment: Induction of apoptosis in bloodstream trypomastigote stage of Trypanosoma cruzi Y infected in monkey LLC-MK2 cells assessed as early apoptotic cells at 2.2 uM measured after 24 hrs by Annexin-V-FITC/propidium iodide staining based flow cytometric method (reference value: 0.31%); type: functional
[13] = test system: Trypanosoma cruzi; experiment: Induction of apoptosis in bloodstream trypomastigote stage of Trypanosoma cruzi Y infected in monkey LLC-MK2 cells assessed as early apoptotic cells at 4.4 uM measured after 24 hrs by Annexin-V-FITC/propidium iodide staining based flow cytometric method (reference value: 0.31%); type: functional
[14] = test system: Trypanosoma cruzi; experiment: Induction of apoptosis in bloodstream trypomastigote stage of Trypanosoma cruzi Y infected in monkey LLC-MK2 cells assessed as late apoptotic cells at 1.6 uM measured after 24 hrs by Annexin-V-FITC/propidium iodide staining based flow cytometric method (reference value: 0.27%); type: functional
[15] = test system: Trypanosoma cruzi; experiment: Induction of apoptosis in bloodstream trypomastigote stage of Trypanosoma cruzi Y infected in monkey LLC-MK2 cells assessed as early apoptotic cells at 1.6 uM measured after 24 hrs by Annexin-V-FITC/propidium iodide staining based flow cytometric method (reference value: 0.31%); type: functional
[16] = test system: Trypanosoma cruzi; experiment: Induction of apoptosis in bloodstream trypomastigote stage of Trypanosoma cruzi Y infected in monkey LLC-MK2 cells assessed as early apoptotic cells at 3.2 uM measured after 24 hrs by Annexin-V-FITC/propidium iodide staining based flow cytometric method (reference value: 0.31%); type: functional
[17] = test system: Trypanosoma cruzi; experiment: Induction of apoptosis in bloodstream trypomastigote stage of Trypanosoma cruzi Y infected in monkey LLC-MK2 cells assessed as necrotic cells at 3.2 uM measured after 24 hrs by Annexin-V-FITC/propidium iodide staining based flow cytometric method (reference value: 0.014%); type: functional
[18] = test system: Trypanosoma cruzi; experiment: Induction of apoptosis in bloodstream trypomastigote stage of Trypanosoma cruzi Y infected in monkey LLC-MK2 cells assessed as late apoptotic cells at 3.2 uM measured after 24 hrs by Annexin-V-FITC/propidium iodide staining based flow cytometric method (reference value: 0.27%); type: functional
[19] = test system: Trypanosoma cruzi; experiment: Induction of apoptosis in bloodstream trypomastigote stage of Trypanosoma cruzi Y infected in monkey LLC-MK2 cells assessed as necrotic cells at 1.6 uM measured after 24 hrs by Annexin-V-FITC/propidium iodide staining based flow cytometric method (reference value: 0.014%); type: functional
[20] = test system: Trypanosoma cruzi; experiment: Induction of apoptosis in bloodstream trypomastigote stage of Trypanosoma cruzi Y infected in monkey LLC-MK2 cells assessed as necrotic cells at 25 uM measured after 24 hrs by Annexin-V-FITC/propidium iodide staining based flow cytometric method (reference value: 0.014%); type: functional
[21] = test system: Trypanosoma cruzi; experiment: Induction of apoptosis in bloodstream trypomastigote stage of Trypanosoma cruzi Y infected in monkey LLC-MK2 cells assessed as necrotic cells at 5 uM measured after 24 hrs by Annexin-V-FITC/propidium iodide staining based flow cytometric method (reference value: 0.014%); type: functional

Chain of Cruzipain (Trypanosoma cruzi) (P25779 123-467 limits assumed): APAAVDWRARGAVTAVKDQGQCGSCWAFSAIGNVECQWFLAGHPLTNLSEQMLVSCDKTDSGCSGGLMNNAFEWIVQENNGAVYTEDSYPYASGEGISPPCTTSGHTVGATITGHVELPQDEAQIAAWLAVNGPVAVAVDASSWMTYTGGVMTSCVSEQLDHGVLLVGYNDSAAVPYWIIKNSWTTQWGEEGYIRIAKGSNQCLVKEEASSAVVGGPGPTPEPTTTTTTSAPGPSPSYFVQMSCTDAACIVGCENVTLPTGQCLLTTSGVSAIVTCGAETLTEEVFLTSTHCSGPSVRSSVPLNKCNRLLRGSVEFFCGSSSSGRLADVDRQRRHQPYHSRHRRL

| Structure (SMILES) | CC50 [1] [µM] | MNTC [2] [µM] | CC50 [3] [µM] | selectivity ratio [4] | also measured |
| --- | --- | --- | --- | --- | --- |
| C/C(=N\N=c1/scc(-c2ccc(F)cc2)n1C)c1ccccn1 | 8.5 | 12 | 5.6 | 2 |  |
| COc1ccc(-c2cs/c(=N\N=C(/C)c3ccccn3)n2C)cc1 | 4.5 | 20 | 4.6 | 4 |  |
| C/C(=N\N=c1/scc(-c2ccc([N+](=O)[O-])cc2)n1-c1ccccc1)c1ccccn1 | 87.4 | 23 | 3.1 | 7 |  |
| C/C(=N\N=c1/sc(C)c(-c2ccc(Br)cc2)n1C)c1ccccn1 | 2.9 | 68 | 3.4 | 20 |  |
| C/C(=N\N=c1/scc(-c2cccc([N+](=O)[O-])c2)n1-c1ccccc1)c1ccccn1 | 11 | 10 | 1.9 | 5 |  |
| C/C(=N\N=c1/scc(-c2ccccc2)n1-c1ccccc1)c1ccccn1 | 93.4 | 51 | 6.3 | 8 |  |
| C/C(=N\N=c1/sc(C)c(-c2ccccc2)n1-c1ccccc1)c1ccccn1 | 15.5 | 43 | 2.3 | 19 |  |
| C/C(=N\N=c1/scc(-c2cccc([N+](=O)[O-])c2)n1C)c1ccccn1 | 7.8 | 82 | 2.4 | 34 | Ratio [5]: 3 |
| C/C(=N\N=c1/scc(-c2ccc(F)cc2)n1-c1ccccc1)c1ccccn1 | 3.1 | 35 | 3.9 | 9 | inhibition [6]: 58% |
| C/C(=N\N=c1/scc(-c2ccc(-c3ccccc3)cc2)n1-c1ccccc1)c1ccccn1 | 47.3 | 7 | 2 | 4 |  |
| C/C(=N\N=c1/scc(-c2ccc(Cl)cc2)n1C)c1ccccn1 |  | 20 | 4.5 | 4 |  |
| C/C(=N\N=c1/scc(-c2ccc(Cl)c(Cl)c2)n1-c1ccccc1)c1ccccn1 | 13.9 | 8 | 1.9 | 4 |  |
| C/C(=N\N=c1/sc(C)c(-c2ccccc2)n1C)c1ccccn1 | 6.2 | 97 | 2.7 | 36 | inhibition [6]: 73% |
| CNC(=S)N/N=C(\C)c1ccccn1 |  | 22 | 8.8 | 2.5 |  |
| C/C(=N\N=c1/scc(-c2ccccc2)n1C)c1ccccn1 | 56 | 4 | 4 | 1 | inhibition [6]: 70% |
| C/C(=N\N=c1/scc(-c2ccc3ccccc3c2)n1C)c1ccccn1 | 8.2 | 30 | 3 | 10 |  |
| C/C(=N\N=c1/scc(-c2ccc(Br)cc2)n1C)c1ccccn1 | 3.2 | 33 | 2.2 | 15 | Activity [7]: 4.7%; Activity [8]: 3%; Ratio [9]: 15; Activity [10]: 3.15%; Activity [11]: 4%; Activity [12]: 38%; Activity [13]: 35% |
| C/C(=N\N=c1/scc(-c2ccc(-c3ccccc3)cc2)n1C)c1ccccn1 | 66.6 | 6 | 2.2 | 3 |  |
| C/C(=N\N=c1/scc(-c2ccc(Cl)cc2)n1-c1ccccc1)c1ccccn1 | 9.1 | 13 | 2 | 7 |  |
| C/C(=N\N=c1/sc(C)c(-c2ccc(Br)cc2)n1-c1ccccc1)c1ccccn1 | 17.1 | 30 | 3.1 | 10 |  |
| C/C(=N\N=c1/scc(-c2ccc(Br)cc2)n1-c1ccccc1)c1ccccn1 | 6.3 | 10 | 1.8 | 6 |  |
| C/C(=N\N=c1/scc(-c2ccc(Cl)c(Cl)c2)n1C)c1ccccn1 | 6.9 | 11 | 2.3 | 5 | Ratio [9]: 7; Ratio [5]: 3 |
| C/C(=N\N=c1/scc(-c2ccc(Cl)cc2Cl)n1-c1ccccc1)c1ccccn1 | 2.7 | 81 | 1.6 | 50 to 51 | Activity [14]: 4%; Activity [15]: 39.5%; Ratio [9]: 18; Activity [16]: 39.4%; Ratio [5]: 4 - 5; Activity [17]: 3.2%; Activity [18]: 4.3%; Activity [19]: 2.9% |
| C/C(=N\N=c1/scc(-c2ccc3ccccc3c2)n1-c1ccccc1)c1ccccn1 | 1.9 | 51 | 6.1 | 8 |  |
| C/C(=N\N=c1/scc(-c2ccc([N+](=O)[O-])cc2)n1C)c1ccccn1 | 13.7 | 36 | 7 | 5 |  |
| O=C(Cn1ccnc1[N+](=O)[O-])NCc1ccccc1 [BENZNIDAZOLE] | 48.8 | 44.7 | 6.2 | 7.2 | Activity [20]: 56.4%; Activity [21]: 4.2% |
| C/C(=N\N=c1/scc(-c2ccc(Cl)cc2Cl)n1C)c1ccccn1 | 31.6 | 14 | 13 | 1 |  |
